Reference: ChEMBL document CHEMBL4689842, “EUbOPEN Chemogenomics Library wave 1” (2021)
Where “and” joins values, the source holds several entries; their conditions need not be identical. Equal values may be shown once.

Tested on: Fibroblast
Assay: Multiplex assay against human fibroblast
Assay type: toxicity, cell-based
Method in brief: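 Imaging took place on a CQ1 microscope at 37°C and 5% CO2 once compound had been added to live cells stained at seeding with Hoechst33342, BioTracker Green Microtubule Cytoskeleton Dye, MitoTracker Red and Annexin V Alexa Fluor 680. CellPathfinder machine-learning gating classed cells as Hoechst high-intensity objects or normal cells, classed normal cells as having healthy, pyknosed or fragmented nuclei, and classed pyknosed cells as mitotic or apoptotic. Tubulin, mitochondrial-mass and membrane-permeability phenotypes are per cents of the healthy-nucleus cells.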

[1] = 12 h, 1 µM, compound concentration 1 uM, replicate 1
[2] = 12 h, 1 µM, compound concentration 1 uM, replicate 2
[3] = 12 h, 10 µM, compound concentration 10 uM, replicate 1
[4] = 12 h, 10 µM, compound concentration 10 uM, replicate 2
[5] = 24 h, 1 µM, compound concentration 1 uM, replicate 1
[6] = 24 h, 1 µM, compound concentration 1 uM, replicate 2
[7] = 24 h, 10 µM, compound concentration 10 uM, replicate 1
[8] = 24 h, 10 µM, compound concentration 10 uM, replicate 2
[9] = 48 h, 10 µM, compound concentration 10 uM, replicate 1
[10] = 48 h, 10 µM, compound concentration 10 uM, replicate 2

SMILES: CC(C)Oc1ccc(C(=O)N[C@H](CNC(=O)CN(C)C)Cc2ccc(-c3cn4cccc([C@H](C)O)c4n3)cc2)cc1Cl [GSK-923295A]
- Population Apoptotic (%) [1]: 71%
- Population Fragmented Nuclei (%) [1]: 32%
- Population Healthy Nuclei (%) [1]: 48%
- Population Hoechst High Intensity Objects (%) [1]: 12%
- Population Membrane Permeable-Phenotype (%) [1]: 9%
- Population Mitochondria Different-Phenotype (%) [1]: 5%
- Population Mitotic Cells (%) [1]: 28%
- Population Normal (%) [1]: 87%
- Population Pyknosed Nuclei (%) [1]: 18%
- Population Tubulin-Different-Phenotype (%) [1]: 20%
- Total Cell Count [1]: 256
- Population Apoptotic (%) [2]: 100%
- Population Fragmented Nuclei (%) [2]: 49%
- Population Healthy Nuclei (%) [2]: 43%
- Population Hoechst High Intensity Objects (%) [2]: 31%
- Population Mitochondria Different-Phenotype (%) [2]: 31%
- Population Mitotic Cells (%) [2]: 0%
- Population Normal (%) [2]: 68%
- Population Pyknosed Nuclei (%) [2]: 7%
- Population Tubulin-Different-Phenotype (%) [2]: 40%
- Total Cell Count [2]: 74
- Population Apoptotic (%) [3]: 53% and 65%
- Population Fragmented Nuclei (%) [3]: 34% and 27%
- Population Healthy Nuclei (%) [3]: 34% and 50%
- Population Hoechst High Intensity Objects (%) [3]: 30% and 28%
- Population Mitochondria Different-Phenotype (%) [3]: 11% and 7%
- Population Mitotic Cells (%) [3]: 46% and 34%
- Population Normal (%) [3]: 69% and 71%
- Population Pyknosed Nuclei (%) [3]: 30% and 21%
- Population Tubulin-Different-Phenotype (%) [3]: 82% and 59%
- Population Apoptotic (%) [4]: 75% and 30%
- Population Healthy Nuclei (%) [4]: 28% and 73%
- Population Membrane Permeable-Phenotype (%) [4]: 42% and 30%
- Population Mitotic Cells (%) [4]: 25% and 69%
- Population Normal (%) [4]: 65% and 97%
- Population Pyknosed Nuclei (%) [4]: 16% and 17%
- Population Tubulin-Different-Phenotype (%) [4]: 92% and 100%
- Total Cell Count [4]: 75 and 76
- Population Apoptotic (%) [5]: 65%
- Population Fragmented Nuclei (%) [5]: 27%
- Population Healthy Nuclei (%) [5]: 58%
- Population Hoechst High Intensity Objects (%) [5]: 18%
- Population Membrane Permeable-Phenotype (%) [5]: 6%
- Population Mitochondria Different-Phenotype (%) [5]: 7%
- Population Mitotic Cells (%) [5]: 34%
- Population Normal (%) [5]: 81%
- Population Pyknosed Nuclei (%) [5]: 14%
- Population Tubulin-Different-Phenotype (%) [5]: 10%
- Total Cell Count [5]: 266
- Population Apoptotic (%) [6]: 100%
- Population Fragmented Nuclei (%) [6]: 58%
- Population Healthy Nuclei (%) [6]: 34%
- Population Hoechst High Intensity Objects (%) [6]: 26%
- Population Membrane Permeable-Phenotype (%) [6]: 10%
- Population Mitochondria Different-Phenotype (%) [6]: 15%
- Population Mitotic Cells (%) [6]: 0%
- Population Normal (%) [6]: 73%
- Population Pyknosed Nuclei (%) [6]: 6%
- Population Tubulin-Different-Phenotype (%) [6]: 25%
- Total Cell Count [6]: 79
- Population Apoptotic (%) [7]: 64% and 60%
- Population Fragmented Nuclei (%) [7]: 34% and 27%
- Population Healthy Nuclei (%) [7]: 44% and 54%
- Population Hoechst High Intensity Objects (%) [7]: 34% and 39%
- Population Membrane Permeable-Phenotype (%) [7]: 26% and 10%
- Population Mitochondria Different-Phenotype (%) [7]: 26% and 11%
- Population Mitotic Cells (%) [7]: 35% and 39%
- Population Normal (%) [7]: 65% and 60%
- Population Pyknosed Nuclei (%) [7]: 20% and 17%
- Population Tubulin-Different-Phenotype (%) [7]: 76% and 61%
- Population Apoptotic (%) [8]: 75% and 35%
- Population Healthy Nuclei (%) [8]: 35% and 64%
- Population Mitochondria Different-Phenotype (%) [8]: 96%
- Population Mitotic Cells (%) [8]: 25% and 65%
- Population Normal (%) [8]: 50% and 97%
- Population Pyknosed Nuclei (%) [8]: 9% and 24%
- Population Tubulin-Different-Phenotype (%) [8]: 73% and 100%
- Total Cell Count [8]: 83 and 72
- Population Apoptotic (%) [9]: 71%
- Population Fragmented Nuclei (%) [9]: 35%
- Population Healthy Nuclei (%) [9]: 50%
- Population Hoechst High Intensity Objects (%) [9]: 46%
- Population Membrane Permeable-Phenotype (%) [9]: 11%
- Population Mitochondria Different-Phenotype (%) [9]: 7%
- Population Mitotic Cells (%) [9]: 28%
- Population Normal (%) [9]: 53%
- Population Pyknosed Nuclei (%) [9]: 13%
- Population Tubulin-Different-Phenotype (%) [9]: 65%
- Total Cell Count [9]: 96
- Population Apoptotic (%) [10]: 57%
- Population Fragmented Nuclei (%) [10]: 32%
- Population Healthy Nuclei (%) [10]: 55%
- Population Hoechst High Intensity Objects (%) [10]: 35%
- Population Membrane Permeable-Phenotype (%) [10]: 9%
- Population Mitochondria Different-Phenotype (%) [10]: 6%
- Population Mitotic Cells (%) [10]: 42%
- Population Normal (%) [10]: 64%
- Population Pyknosed Nuclei (%) [10]: 11%
- Population Tubulin-Different-Phenotype (%) [10]: 71%
- Total Cell Count [10]: 281

SMILES: CCOc1cc2ncc(C#N)c(Nc3ccc(OCc4cccc(F)c4)c(Cl)c3)c2cc1NC(=O)/C=C/CN(C)C [HKI-357]
- Population Apoptotic (%) [1]: 72%
- Population Fragmented Nuclei (%) [1]: 21%
- Population Healthy Nuclei (%) [1]: 60%
- Population Hoechst High Intensity Objects (%) [1]: 14%
- Population Membrane Permeable-Phenotype (%) [1]: 7%
- Population Mitochondria Different-Phenotype (%) [1]: 7%
- Population Mitotic Cells (%) [1]: 27%
- Population Normal (%) [1]: 85%
- Population Pyknosed Nuclei (%) [1]: 18%
- Population Tubulin-Different-Phenotype (%) [1]: 11%
- Total Cell Count [1]: 223
- Population Apoptotic (%) [2]: 33%
- Population Fragmented Nuclei (%) [2]: 60%
- Population Healthy Nuclei (%) [2]: 31%
- Population Hoechst High Intensity Objects (%) [2]: 34%
- Population Membrane Permeable-Phenotype (%) [2]: 4%
- Population Mitochondria Different-Phenotype (%) [2]: 9%
- Population Mitotic Cells (%) [2]: 66%
- Population Normal (%) [2]: 65%
- Population Pyknosed Nuclei (%) [2]: 8%
- Population Tubulin-Different-Phenotype (%) [2]: 13%
- Total Cell Count [2]: 107
- Population Apoptotic (%) [3]: 76%
- Population Fragmented Nuclei (%) [3]: 42%
- Population Healthy Nuclei (%) [3]: 37%
- Population Hoechst High Intensity Objects (%) [3]: 13%
- Population Membrane Permeable-Phenotype (%) [3]: 15%
- Population Mitochondria Different-Phenotype (%) [3]: 12%
- Population Mitotic Cells (%) [3]: 23%
- Population Normal (%) [3]: 86%
- Population Pyknosed Nuclei (%) [3]: 20%
- Population Tubulin-Different-Phenotype (%) [3]: 46%
- Total Cell Count [3]: 368
- Population Apoptotic (%) [4]: 37%
- Population Fragmented Nuclei (%) [4]: 61%
- Population Healthy Nuclei (%) [4]: 20%
- Population Hoechst High Intensity Objects (%) [4]: 46%
- Population Mitochondria Different-Phenotype (%) [4]: 26%
- Population Mitotic Cells (%) [4]: 62%
- Population Normal (%) [4]: 53%
- Population Pyknosed Nuclei (%) [4]: 17%
- Population Tubulin-Different-Phenotype (%) [4]: 78%
- Total Cell Count [4]: 170
- Population Apoptotic (%) [5]: 57%
- Population Fragmented Nuclei (%) [5]: 23%
- Population Healthy Nuclei (%) [5]: 57%
- Population Hoechst High Intensity Objects (%) [5]: 15%
- Population Membrane Permeable-Phenotype (%) [5]: 6%
- Population Mitochondria Different-Phenotype (%) [5]: 3%
- Population Mitotic Cells (%) [5]: 42%
- Population Normal (%) [5]: 84%
- Population Pyknosed Nuclei (%) [5]: 18%
- Population Tubulin-Different-Phenotype (%) [5]: 5%
- Total Cell Count [5]: 238
- Population Apoptotic (%) [6]: 60%
- Population Fragmented Nuclei (%) [6]: 59%
- Population Healthy Nuclei (%) [6]: 33%
- Population Hoechst High Intensity Objects (%) [6]: 31%
- Population Membrane Permeable-Phenotype (%) [6]: 13%
- Population Mitochondria Different-Phenotype (%) [6]: 4%
- Population Mitotic Cells (%) [6]: 40%
- Population Normal (%) [6]: 68%
- Population Pyknosed Nuclei (%) [6]: 7%
- Population Tubulin-Different-Phenotype (%) [6]: 18%
- Total Cell Count [6]: 97
- Population Apoptotic (%) [7]: 73%
- Population Fragmented Nuclei (%) [7]: 44%
- Population Healthy Nuclei (%) [7]: 42%
- Population Hoechst High Intensity Objects (%) [7]: 19%
- Population Membrane Permeable-Phenotype (%) [7]: 5%
- Population Mitochondria Different-Phenotype (%) [7]: 7%
- Population Mitotic Cells (%) [7]: 26%
- Population Normal (%) [7]: 80%
- Population Pyknosed Nuclei (%) [7]: 12%
- Population Tubulin-Different-Phenotype (%) [7]: 39%
- Total Cell Count [7]: 409
- Population Apoptotic (%) [8]: 63%
- Population Fragmented Nuclei (%) [8]: 69%
- Population Healthy Nuclei (%) [8]: 19%
- Population Hoechst High Intensity Objects (%) [8]: 45%
- Population Membrane Permeable-Phenotype (%) [8]: 4%
- Population Mitochondria Different-Phenotype (%) [8]: 23%
- Population Mitotic Cells (%) [8]: 36%
- Population Normal (%) [8]: 54%
- Population Pyknosed Nuclei (%) [8]: 10%
- Population Tubulin-Different-Phenotype (%) [8]: 66%
- Total Cell Count [8]: 193
